Measured values: publication PMC3157688 (The FASEB Journal, 2011)

Experiments:
[1] = tested on: brain mRNA levels of APP[V717I] transgenic mice; assay: Quantitative real-time RT-PCR of brain mRNA levels; type: in vivo, mouse; conditions: 6-mo-old mice, 3 mo intranasal treatment; n=7/group
[2] = tested on: human APP processing in the brain of APP[V717I]-transgenic mice; assay: Immunoblot of sAPPα and full-length APP in brain homogenates, first study; type: in vivo, mouse; conditions: 10 μg daily intranasal, administration solution 1, 3 mo; 4-mo-old male mice
Summary of the method: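 Male APP[V717I] mice (FVB/N background), 1 mo old, received the test compound intranasally at 10 μg/d (1 μg/μl, 5 μl/nostril), 5 d/wk for 3 mo. Vehicle: NaCl/citric acid/disodium phosphate/benzalkonium chloride water solution. Controls (n=8) received carrier alone. Hemispheres homogenized in ice-cold 20 mM Tris-HCl pH 8.5 plus protease inhibitors, then centrifuged at 100,000 g for 1 h at 4°C. sAPPα probed with 6E10 and a 35S-labeled or peroxidase-coupled secondary.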

[3] = tested on: healthy human male subjects; conditions: cited from earlier work
[4] = tested on: APP[V717I]-transgenic mice; assay: Open field activity and enriched open field; type: in vivo, mouse; conditions: 6-mo-old mice after 3 mo of daily intranasal treatment; data not shown

pituitary adenylate cyclase-activating polypeptide [PACAP38]
ADAM10 gene expression in brain (in words) [1]: not caused by increased ADAM10 and ADAM17 gene expression
ADAM17 gene expression in brain (in words) [1]: not caused by increased ADAM10 and ADAM17 gene expression
expression level of full-length APP in the brain [2]: no influence
tolerability of inhaled peptide [3]: well tolerated without systemic side-effects
activity and exploration-related parameters, difference between the tested groups [4]: no differences
